Experiments:
Human betaherpesvirus 5 [1] = assay: Antiviral activity against human cytomegalovirus AD-169 infected in human HEL cells assessed as inhibition of virus-induced cytopathic effect; format: functional, cell-based; details: Human betaherpesvirus 5, AD-169, HEL
Summary of the method: (§1)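 Confluent HEL fibroblast monolayers were inoculated in 96-well plates with 100 CCID50 of virus in the presence of serially varied compound concentrations. Cytopathicity was scored once untreated infected controls reached full CPE.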

[2] = test system: Human immunodeficiency virus 1; assay: Antiviral activity against HIV1 X4LAI.04 infected in human MT4 cells assessed as decrease in viral replication by p24gag-based luminex assay; format: functional, cell-based; details: Human immunodeficiency virus 1, X4LAI.04, MT4
Summary of the method: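 10^6 MT-4 cells were infected with HIV-1 X4LAI.04 (7 ng p24) for 2 h at 37 °C, then washed with PBS and resuspended. Compounds were added and cultures were kept 3 days at 37 °C. Supernatant p24 was measured by bead-based Luminex. Inhibition was calculated as (1 − p24 treated/p24 untreated) × 100, and EC50 was derived from it.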

MT4 = assay: Cytotoxicity against human MT4 cells assessed as reduction in cell viability by cell counting method; format: cell-based
Summary of the method: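 MT-4 cultures, untreated or treated, were assessed with an automated cell counter using propidium iodide staining to enumerate total and dead cells.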

CCRF-CEM = assay: Cytostatic activity human CEM cells assessed as reduction in cell viability after 72 hrs by cell counting method; format: cell-based; details: ccrf-cem, 72 h
Summary of the method: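 (5–7.5) × 10^? CEM cells per well were grown with compound for 72 h at 37 °C under humidified CO2. Cells were counted in a Coulter counter.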

Human alphaherpesvirus 1 [3] = assay: Antiviral activity against Herpes simplex virus 1 KOS infected in human HEL cells assessed as inhibition of virus-induced cytopathic effect; format: functional, cell-based; details: Human alphaherpesvirus 1, KOS; summary of the method: as §1
Human alphaherpesvirus 2 = assay: Antiviral activity against Herpes simplex virus 2 G infected in human HEL cells assessed as inhibition of virus-induced cytopathic effect; format: functional, cell-based; details: Human alphaherpesvirus 2, strain G; summary of the method: as §1
Human alphaherpesvirus 1 [4] = assay: Antiviral activity against ACV-resistant thymidine kinase deficient Herpes simplex virus 1 KOS infected in human HEL cells assessed as inhibition of virus-induced cytopathic effect; format: functional, cell-based; details: Human alphaherpesvirus 1, KOS; summary of the method: as §1
[5] = Cytotoxicity against human HEL cells assessed as alteration to cell morphology by microscopic analysis; format: cell-based
Summary of the method: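 Minimal cytotoxic concentration is the compound concentration giving a microscopically visible alteration of HEL cell morphology, scored in the antiviral assay cultures.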

Human betaherpesvirus 5 [6] = assay: Antiviral activity against human cytomegalovirus Davis infected in human HEL cells assessed as inhibition of virus-induced cytopathic effect; format: functional, cell-based; details: Human betaherpesvirus 5, Davis; summary of the method: as §1
Human alphaherpesvirus 3 [7] = assay: Antiviral activity against Varicella-Zoster virus OKA infected in human HEL cells assessed as inhibition of virus-induced cytopathic effect; format: functional, cell-based; details: Human alphaherpesvirus 3, strain Oka vaccine
Summary of the method: (§2)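 Confluent HEL fibroblast cultures were inoculated with 20 PFU of VZV in the presence of varying compound concentrations. Plaque formation was recorded once untreated infected controls reached completion.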

Human alphaherpesvirus 3 [8] = assay: Antiviral activity against thymidine kinase deficient Varicella-Zoster virus 07-1 infected in human HEL cells assessed as inhibition of virus-induced cytopathic effect; format: functional, cell-based; details: Human alphaherpesvirus 3, 07-1, HEL; summary of the method: as §2
HEL = assay: Cytotoxicity against human HEL cells assessed as cell growth inhibition by cell counting method; format: cell-based
[9] = Drug metabolism assessed as carboxypeptidase Y (unknown origin)-mediated metabolite 79 formation measured after 14 hrs by [31P]-NMR spectroscopic analysis; format: ADME; details: human
[10] = Drug metabolism assessed as carboxypeptidase Y (unknown origin)-mediated metabolite 81 peak measured after 14 hrs by [31P]-NMR spectroscopic analysis; format: ADME; details: human
[11] = Drug metabolism assessed as carboxypeptidase Y (unknown origin)-mediated metabolite 81 formation measured after 2 hrs by [31P]-NMR spectroscopic analysis; format: ADME; details: human
[12] = Drug metabolism assessed as carboxypeptidase Y (unknown origin)-mediated metabolite 79 formation measured after 2 hrs by [31P]-NMR spectroscopic analysis; format: ADME; details: human
[13] = test system: Human immunodeficiency virus 1; assay: Antiviral activity against HIV1 X4LAI.04 infected in human tonsillar tissues assessed as inhibition of virus-induced cytopathic effect by p24gag-based luminex assay; format: functional; details: Human immunodeficiency virus 1, X4LAI.04
Summary of the method: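 Tonsillectomy tissue blocks of 2–3 mm³ were cultured on collagen sponge gels at the air–liquid interface, 27 blocks per donor per condition. Blocks were pretreated with compound overnight, infected with HIV-1 X4LAI.04 and cultured 12 days, with drug replenished at each medium change every 3 days. Medium p24 was measured by Luminex. Inhibition was calculated against untreated tissue, and EC50 was derived from it.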

[14] = Prodrug activation assessed as carboxypeptidase Y (unknown origin)-mediated 2-{5-[2-(2-Amino-6-chloro-purin-9-yl)-ethyl]-2-oxo-2lambda(5)-[1,3,2]dioxaphosphinan-2-ylamino}-propionic acid anion peak formation measured with in 1 hr by [31P]-NMR spectroscopic analysis; details: human
[15] = Prodrug activation assessed as carboxypeptidase Y (unknown origin)-mediated 2-((4-(2-amino-6-chloro-9H-purin-9-yl)-2-(hydroxymethyl)butoxy)oxidophosphorylamino)propanoate peak formation measured after […] by [31P]-NMR spectroscopic analysis; details: human
[16] = Prodrug activation assessed as carboxypeptidase Y (unknown origin)-mediated 2-((4-(2-amino-6-chloro-9H-purin-9-yl)-2-(hydroxymethyl)butoxy)oxidophosphorylamino)propanoate formation measured after 8 hrs by [31P]-NMR spectroscopic analysis; details: human
[17] = Prodrug activation assessed as carboxypeptidase Y (unknown origin)-mediated 2-((4-(2-amino-6-chloro-9H-purin-9-yl)-2-(hydroxymethyl)butoxy)oxidophosphorylamino)propanoate formation by mass spectroscopic analysis; details: human
[18] = Drug metabolism assessed as carboxypeptidase Y (unknown origin)-mediated metabolite 81 peak measured after 15 mins by [31P]-NMR spectroscopic analysis; format: ADME; details: human
[19] = Drug metabolism assessed as carboxypeptidase Y (unknown origin)-mediated metabolite 79 formation measured after 15 mins by [31P]-NMR spectroscopic analysis; format: ADME; details: human
[20] = Drug metabolism assessed as carboxypeptidase Y (unknown origin)-mediated metabolite 81 peak formation measured with in 30 mins by [31P]-NMR spectroscopic analysis; format: ADME; details: human, 0.5 h

Structure (SMILES): CCCOC(=O)[C@H](C)NP(=O)(OCC(CCn1cnc2c(OC)nc(N)nc21)COP(=O)(N[C@@H](C)C(=O)OCCC)Oc1cccc2ccccc12)Oc1cccc2ccccc12 (stereo partly drawn)
- EC50 (Human betaherpesvirus 5 [1]): 32 µM
- EC50 [2]: 9.7 µM
- IC50 (MT4): 20 µM
- CC50 (CCRF-CEM): 6.8 µM
- EC50 (Human alphaherpesvirus 1 [3]): > 100 µM
- EC50 (Human alphaherpesvirus 2): > 100 µM
- EC50 (Human alphaherpesvirus 1 [4]): > 100 µM
- MCC [5]: 50 to 100 µM
- EC50 (Human betaherpesvirus 5 [6]): 40 µM
- EC50 (Human alphaherpesvirus 3 [7]): 6.1 µM
- EC50 (Human alphaherpesvirus 3 [8]): 8.1 µM
- CC50 (HEL): 4.9 µM
- Drug metabolism [9]: Metabolite_Detected
- Drug metabolism [10]: Metabolite_Detected

Structure (SMILES): CCCOC(=O)[C@H](C)NP(=O)(OCC(CO)CCn1cnc2c(OC)nc(N)nc21)Oc1cccc2ccccc12 (stereo partly drawn)
- EC50 (Human betaherpesvirus 5 [1]): 32 µM
- EC50 [2]: 11 µM
- IC50 (MT4): 13 µM
- CC50 (CCRF-CEM): 17 µM
- EC50 (Human alphaherpesvirus 1 [3]): 14 µM
- EC50 (Human alphaherpesvirus 2): 15 µM
- EC50 (Human alphaherpesvirus 1 [4]): ≥ 20 µM
- MCC [5]: 50 to 100 µM
- EC50 (Human betaherpesvirus 5 [6]): 50 µM
- EC50 (Human alphaherpesvirus 3 [7]): 3.7 µM
- EC50 (Human alphaherpesvirus 3 [8]): 9.1 µM
- CC50 (HEL): 14.4 µM
- Drug metabolism [11]: Metabolite_Detected
- Drug metabolism [12]: Metabolite_Detected

Structure (SMILES): C[C@H](NP1(=O)OCC(OCn2cnc3c(Cl)nc(N)nc32)CO1)C(=O)OCc1ccccc1 (stereo partly drawn)
- EC50 [2]: 85 µM
- IC50 (MT4): 150 µM
- CC50 (CCRF-CEM): 165 µM
- EC50 [13]: 9 µM
- EC50 (Human alphaherpesvirus 1 [3]): > 100 µM
- EC50 (Human alphaherpesvirus 2): > 100 µM
- EC50 (Human alphaherpesvirus 1 [4]): > 100 µM
- MCC [5]: > 100 µM
- Drug metabolism [14]: Metabolite_Detected
- Drug metabolism [15]: Metabolite_Detected
- Drug metabolism [16]: Metabolite_Detected
- Drug metabolism [17]: Metabolite_Detected

Structure (SMILES): C[C@H](NP(=O)(OCC(CO)CCn1cnc2c(=O)[nH]c(N)nc21)Oc1cccc2ccccc12)C(=O)OCc1ccccc1 (stereo partly drawn)
- EC50 (Human betaherpesvirus 5 [1]): > 50 µM
- EC50 [2]: 21 µM
- IC50 (MT4): 100 µM
- CC50 (CCRF-CEM): 138 µM
- EC50 (Human alphaherpesvirus 1 [3]): 73 µM
- EC50 (Human alphaherpesvirus 2): 79 µM
- EC50 (Human alphaherpesvirus 1 [4]): > 100 µM
- MCC [5]: 50 to 100 µM
- EC50 (Human betaherpesvirus 5 [6]): > 50 µM
- EC50 (Human alphaherpesvirus 3 [7]): 9.3 µM
- EC50 (Human alphaherpesvirus 3 [8]): > 50 µM
- CC50 (HEL): > 100 µM
- Drug metabolism [18]: Metabolite_Detected
- Drug metabolism [19]: Metabolite_Detected

Structure (SMILES): C[C@H](NP(=O)(OCC(CO)CCn1cnc2c(Cl)nc(N)nc21)Oc1ccccc1)C(=O)OCc1ccccc1 (mixture of isomers)
- EC50 (Human betaherpesvirus 5 [1]): > 100 µM
- EC50 [2]: 1 µM
- IC50 (MT4): 20 µM
- CC50 (CCRF-CEM): 33 µM
- EC50 [13]: 4 µM
- EC50 (Human alphaherpesvirus 1 [3]): > 100 µM
- EC50 (Human alphaherpesvirus 2): > 100 µM
- EC50 (Human alphaherpesvirus 1 [4]): > 100 µM
- MCC [5]: > 100 µM
- EC50 (Human betaherpesvirus 5 [6]): > 100 µM
- EC50 (Human alphaherpesvirus 3 [7]): 37.3 µM
- EC50 (Human alphaherpesvirus 3 [8]): 42.9 µM
- CC50 (HEL): 39 µM
- Drug metabolism [20]: Metabolite_Detected

— ChEMBL document CHEMBL4017507 (J Med Chem, 2017)
